# Reference: ChEMBL document CHEMBL1932986, “Synthesis and in vitro antimycobacterial activity of compounds derived from (R)- and (S)-2-amino-1-butanol - The crucial role of the configuration” (Eur J Med Chem, 2012)
# The source made the active and inactive calls. The calls are words filed in the database; no cut-off is given here.
# What was measured:
# Saccharomyces cerevisiae [1] = assay: Antifungal activity against Saccharomyces cerevisiae ATCC 9763 at 12.5 mg/ml after 72 hrs by agar diffusion test; assay type: functional; conditions: ATCC 9763, 72 h, read-out: DIZ
# How it was run: (§1)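 Agar diffusion: yeasts grown on yeast peptone dextrose agar and fungi on potato dextrose agar. Wells are filled with […] of compound solution in DMSO at various concentrations, and the clear-zone diameter is measured. Bracketed values give the lowest concentration (mg/ml) that produces a zone >11 mm. A first screen is run at 50 mg/ml.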
# Penicillium chrysogenum [2] = assay: Antifungal activity against Penicillium chrysogenum CECT 2802 at 2 mg/ml after 72 hrs by agar diffusion test; assay type: functional, organism-based; how it was run: as §1
# Saccharomyces cerevisiae [3] = assay: Antifungal activity against Saccharomyces cerevisiae ATCC 9763 at 2 mg/ml after 72 hrs by agar diffusion test; assay type: functional, organism-based; how it was run: as §1
# Candida tropicalis [4] = assay: Antifungal activity against Candida tropicalis ATCC 20336 at 2 mg/ml after 72 hrs by agar diffusion test; assay type: functional, organism-based; how it was run: as §1
# Escherichia coli [5] = assay: Antibacterial activity against Escherichia coli ATCC 8739 at 2 mg/ml after 24 hrs by agar diffusion test; assay type: functional, organism-based
# How it was run: (§2)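 Agar diffusion: wells in agar filled with […] DMSO solution of compound at various concentrations; diameter of clear zone around application point measured. Bacteria grown 24 h at 37 °C on nutrient agar. Compounds first screened at 50 mg/ml; those active then tested at lower concentrations. Bracketed value = lowest concentration (mg/ml) giving zone >11 mm, reported only if activity retained at ≤1.25 mg/ml.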
# Micrococcus luteus [6] = assay: Antibacterial activity against Micrococcus luteus ATCC 9631 at 2 mg/ml after 24 hrs by agar diffusion test; assay type: functional, organism-based; how it was run: as §2
# Micrococcus luteus [7] = assay: Antibacterial activity against Sarcina lutea ATCC 9341 at 2 mg/ml after 24 hrs by agar diffusion test; assay type: functional, organism-based; how it was run: as §2
# Staphylococcus aureus [8] = assay: Antibacterial activity against Staphylococcus aureus NRRL B 313 at 2 mg/ml after 24 hrs by agar diffusion test; assay type: functional, organism-based
# How it was run: (§3)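 Agar diffusion: bacteria grown 24 h at 37 °C on nutrient agar. Wells in the agar are filled with […] of compound solution in DMSO at various concentrations. The diameter of the clear zone around the application point is measured. Bracketed values give the lowest concentration (mg/ml) that produces a zone >11 mm. A first screen is run at 50 mg/ml.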
# Acinetobacter johnsonii [9] = assay: Antibacterial activity against Acinetobacter johnsonii ATCC 17909 at 2 mg/ml after 24 hrs by agar diffusion test; assay type: functional; how it was run: as §2
# Bacillus cereus [10] = assay: Antibacterial activity against Bacillus cereus ATCC 11778 at 2 mg/ml after 24 hrs by agar diffusion test; assay type: functional, organism-based; how it was run: as §2
# Bacillus mycoides [11] = assay: Antibacterial activity against Bacillus mycoides DSMZ 274 at 2 mg/ml after 24 hrs by agar diffusion test; assay type: functional, organism-based; how it was run: as §2
# Priestia megaterium [12] = assay: Antibacterial activity against Bacillus megaterium NRRL 1353895 at 2 mg/ml after 24 hrs by agar diffusion test; assay type: functional, organism-based; how it was run: as §2
# Bacillus [13] = assay: Antibacterial activity against Bacillus idosus B 241 at 2 mg/ml after 24 hrs by agar diffusion test; assay type: functional, organism-based; how it was run: as §2
# Bacillus subtilis [14] = assay: Antibacterial activity against Bacillus subtilis ATCC 6633 at 2 mg/ml after 24 hrs by agar diffusion test; assay type: functional, organism-based; how it was run: as §2
# Bacillus subtilis [15] = assay: Antibacterial activity against Bacillus subtilis ATCC 6633 assessed as concentration required to produce >11 mm of zone of inhibition after 24 hrs by agar diffusion test; assay type: functional; how it was run: as §2
# Bacillus [16] = assay: Antibacterial activity against Bacillus idosus B 241 assessed as concentration required to produce >11 mm of zone of inhibition after 24 hrs by agar diffusion test; assay type: functional; how it was run: as §2
# Priestia megaterium [17] = assay: Antibacterial activity against Bacillus megaterium NRRL 1353895 assessed as concentration required to produce >11 mm of zone of inhibition after 24 hrs by agar diffusion test; assay type: functional; how it was run: as §2
# Bacillus mycoides [18] = assay: Antibacterial activity against Bacillus mycoides DSMZ 274 assessed as concentration required to produce >11 mm of zone of inhibition after 24 hrs by agar diffusion test; assay type: functional; how it was run: as §2
# Bacillus cereus [19] = assay: Antibacterial activity against Bacillus cereus ATCC 11778 assessed as concentration required to produce >11 mm of zone of inhibition after 24 hrs by agar diffusion test; assay type: functional; how it was run: as §2
# Acinetobacter johnsonii [20] = assay: Antibacterial activity against Acinetobacter johnsonii ATCC 17909 assessed as concentration required to produce >11 mm of zone of inhibition after 24 hrs by agar diffusion test; assay type: functional; how it was run: as §2
# [21] = test system: Mycobacterium tuberculosis; assay: Antimycobacterial activity against Mycobacterium tuberculosis H37Rv after 45 days; assay type: functional
# How it was run: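 Canetti proportion method. Compound in DMSO is added to Löwenstein–Jensen egg medium before coagulation (30 min, 85 °C), tested at three levels plus a lower one where needed. Tubes are inoculated with H37Rv at 10⁵ cells/ml and incubated 45 days at 37 °C. Colony counts versus drug-free control give percentage inhibition.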
# Staphylococcus aureus [22] = assay: Antibacterial activity against Staphylococcus aureus NRRL B 313 assessed as concentration required to produce >11 mm of zone of inhibition after 24 hrs by agar diffusion test; assay type: functional; how it was run: as §3
# Micrococcus luteus [23] = assay: Antibacterial activity against Sarcina lutea ATCC 9341 assessed as concentration required to produce >11 mm of zone of inhibition after 24 hrs by agar diffusion test; assay type: functional; how it was run: as §2
# Micrococcus luteus [24] = assay: Antibacterial activity against Micrococcus luteus ATCC 9631 assessed as concentration required to produce >11 mm of zone of inhibition after 24 hrs by agar diffusion test; assay type: functional; how it was run: as §2
# Escherichia coli [25] = assay: Antibacterial activity against Escherichia coli ATCC 8739 assessed as concentration required to produce >11 mm of zone of inhibition after 24 hrs by agar diffusion test; assay type: functional; how it was run: as §2
# Candida tropicalis [26] = assay: Antifungal activity against Candida tropicalis ATCC 20336 assessed as concentration required to produce >11 mm of zone of inhibition after 72 hrs by agar diffusion test; assay type: functional; how it was run: as §1
# Saccharomyces cerevisiae [27] = assay: Antifungal activity against Saccharomyces cerevisiae ATCC 9763 assessed as concentration required to produce >11 mm of zone of inhibition after 72 hrs by agar diffusion test; assay type: functional; how it was run: as §1
# Penicillium chrysogenum [28] = assay: Antifungal activity against Penicillium chrysogenum CECT 2802 assessed as concentration required to produce >11 mm of zone of inhibition after 72 hrs by agar diffusion test; assay type: functional; how it was run: as §1
# Bacillus subtilis [29] = assay: Antibacterial activity against Bacillus subtilis ATCC 6633 at 50 mg/ml after 24 hrs by agar diffusion test; assay type: functional; conditions: ATCC 6633, 24 h, read-out: DIZ; how it was run: as §2
# Bacillus [30] = assay: Antibacterial activity against Bacillus idosus B 241 at 50 mg/ml after 24 hrs by agar diffusion test; assay type: functional; conditions: B 241, 24 h, read-out: DIZ; how it was run: as §2
# Priestia megaterium [31] = assay: Antibacterial activity against Bacillus megaterium NRRL 1353895 at 50 mg/ml after 24 hrs by agar diffusion test; assay type: functional; conditions: NRRL 1353895, 24 h, read-out: DIZ; how it was run: as §2
# Bacillus mycoides [32] = assay: Antibacterial activity against Bacillus mycoides DSMZ 274 at 50 mg/ml after 24 hrs by agar diffusion test; assay type: functional; conditions: DSMZ 274, 24 h, read-out: DIZ; how it was run: as §2
# Bacillus cereus [33] = assay: Antibacterial activity against Bacillus cereus ATCC 11778 at 50 mg/ml after 24 hrs by agar diffusion test; assay type: functional; conditions: ATCC 11778, 24 h, read-out: DIZ; how it was run: as §2
# Acinetobacter johnsonii [34] = assay: Antibacterial activity against Acinetobacter johnsonii ATCC 17909 at 50 mg/ml after 24 hrs by agar diffusion test; assay type: functional; conditions: ATCC 17909, 24 h, read-out: DIZ; how it was run: as §2
# Staphylococcus aureus [35] = assay: Antibacterial activity against Staphylococcus aureus NRRL B 313 at 50 mg/ml after 24 hrs by agar diffusion test; assay type: functional; conditions: NRRL B 313, 24 h, read-out: DIZ; how it was run: as §3
# Micrococcus luteus [36] = assay: Antibacterial activity against Sarcina lutea ATCC 9341 at 50 mg/ml after 24 hrs by agar diffusion test; assay type: functional; conditions: ATCC 9341, 24 h, read-out: DIZ; how it was run: as §3
# Micrococcus luteus [37] = assay: Antibacterial activity against Micrococcus luteus ATCC 9631 at 50 mg/ml after 24 hrs by agar diffusion test; assay type: functional; conditions: ATCC 9631, 24 h, read-out: DIZ; how it was run: as §2
# Escherichia coli [38] = assay: Antibacterial activity against Escherichia coli ATCC 8739 at 50 mg/ml after 24 hrs by agar diffusion test; assay type: functional; conditions: ATCC 8739, 24 h, read-out: DIZ; how it was run: as §2
# Candida tropicalis [39] = assay: Antifungal activity against Candida tropicalis ATCC 20336 at 50 mg/ml after 72 hrs by agar diffusion test; assay type: functional; conditions: ATCC 20336, 72 h, read-out: DIZ; how it was run: as §1
# Saccharomyces cerevisiae [40] = assay: Antifungal activity against Saccharomyces cerevisiae ATCC 9763 at 50 mg/ml after 72 hrs by agar diffusion test; assay type: functional; conditions: ATCC 9763, 72 h, read-out: DIZ; how it was run: as §1
# Penicillium chrysogenum [41] = assay: Antifungal activity against Penicillium chrysogenum CECT 2802 at 50 mg/ml after 72 hrs by agar diffusion test; assay type: functional; conditions: CECT 2802, 72 h, read-out: DIZ; how it was run: as §1
compound,measurement,setting,value
CCC(C)n1ncn(-c2ccc(N3CCN(c4ccc(OCC5COC(Cn6cncn6)(c6ccc(Cl)cc6Cl)O5)cc4)CC3)cc2)c1=O (stereo unspecified) [ITRACONAZOLE],zone of inhibition at 12500 µg/mL,Saccharomyces cerevisiae [1],30 mm
CC[C@H](COC(C)=O)N1C(=O)C=CC1=O,diameter of the inhibition zone (DIZ),Penicillium chrysogenum [2],inactive
same,diameter of the inhibition zone (DIZ),Saccharomyces cerevisiae [3],inactive
same,diameter of the inhibition zone (DIZ),Candida tropicalis [4],inactive
same,diameter of the inhibition zone (DIZ),Escherichia coli [5],inactive
same,diameter of the inhibition zone (DIZ),Micrococcus luteus [6],inactive
same,diameter of the inhibition zone (DIZ),Micrococcus luteus [7],inactive
same,diameter of the inhibition zone (DIZ),Staphylococcus aureus [8],inactive
same,diameter of the inhibition zone (DIZ),Acinetobacter johnsonii [9],inactive
same,diameter of the inhibition zone (DIZ),Bacillus cereus [10],inactive
same,diameter of the inhibition zone (DIZ),Bacillus mycoides [11],inactive
same,diameter of the inhibition zone (DIZ),Priestia megaterium [12],inactive
same,diameter of the inhibition zone (DIZ),Bacillus [13],inactive
same,diameter of the inhibition zone (DIZ),Bacillus subtilis [14],inactive
same,Activity,Bacillus subtilis [15],0.06 mg/mL
same,Activity,Bacillus [16],0.06 mg/mL
same,Activity,Priestia megaterium [17],0.06 mg/mL
same,Activity,Bacillus mycoides [18],0.06 mg/mL
same,Activity,Bacillus cereus [19],0.0125 mg/mL
same,Activity,Acinetobacter johnsonii [20],0.06 mg/mL
same,MIC,[21],23.7 µM
same,Activity,Staphylococcus aureus [22],0.06 mg/mL
same,Activity,Micrococcus luteus [23],0.06 mg/mL
same,Activity,Micrococcus luteus [24],0.3 mg/mL
same,Activity,Escherichia coli [25],1.25 mg/mL
same,Activity,Candida tropicalis [26],0.006 mg/mL
same,Activity,Saccharomyces cerevisiae [27],0.006 mg/mL
same,Activity,Penicillium chrysogenum [28],0.0125 mg/mL
same,zone of inhibition at 50000 µg/mL,Bacillus subtilis [29],40 mm
same,zone of inhibition at 50000 µg/mL,Bacillus [30],35 mm
same,zone of inhibition at 50000 µg/mL,Priestia megaterium [31],40 mm
same,zone of inhibition at 50000 µg/mL,Bacillus mycoides [32],38 mm
same,zone of inhibition at 50000 µg/mL,Bacillus cereus [33],40 mm
same,zone of inhibition at 50000 µg/mL,Acinetobacter johnsonii [34],39 mm
same,zone of inhibition at 50000 µg/mL,Staphylococcus aureus [35],> 40 mm
same,zone of inhibition at 50000 µg/mL,Micrococcus luteus [36],38 mm
same,zone of inhibition at 50000 µg/mL,Micrococcus luteus [37],38 mm
same,zone of inhibition at 50000 µg/mL,Escherichia coli [38],29 mm
same,zone of inhibition at 50000 µg/mL,Candida tropicalis [39],> 40 mm
same,zone of inhibition at 50000 µg/mL,Saccharomyces cerevisiae [40],> 40 mm
same,zone of inhibition at 50000 µg/mL,Penicillium chrysogenum [41],> 40 mm
